Data reported in ChEMBL document CHEMBL1128301, “Cephalosporin derivatives of doxorubicin as prodrugs for activation by monoclonal antibody-beta-lactamase conjugates” (J Med Chem, 1995).

Columns and labels:
[1] = substrate: COc1cccc2c1C(=O)c1c(O)c3c(c(O)c1C2=O)C[C@@](O)(C(=O)CO)C[C@@H]3OC1CC(NC(=O)OCC2=C(C(=O)O)N3C(=O)[C@@H](NC(=O)CCCC(=O)O)[C@H]3SC2)C(O)C(C)O1; assay: The kinetic constant(Km) value as spectrophotometrically by using Escherichia coli TEM-1 beta-lactamase (ECbL) enzyme as catalyst
Procedure, shortened: (§1)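 Spectrophotometric hydrolysis at 23 °C in PBS with 12.5 μg/mL BSA. EClbL was used at 0.1 μg/mL; BCbL and ECbL at 1.0 μg/mL. […] Initial velocities were linear over 1 min.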

[2] = substrate: COc1cccc2c1C(=O)c1c(O)c3c(c(O)c1C2=O)C[C@@](O)(C(=O)CO)C[C@@H]3OC1CC(NC(=O)OCC2=C(C(=O)O)N3C(=O)[C@@H](NC(=O)CCCC(=O)O)[C@H]3SC2)C(O)C(C)O1; assay: The kinetic constant(Km) value as spectrophotometrically by using Enterobacter cloacae P99 beta-lactamase (ECIbL) enzyme as catalyst
Procedure, shortened: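 Initial-velocity kinetics at 23 °C in PBS with 12.5 μg/mL bovine serum albumin. […] Hydrolysis followed by absorbance change at 230 nm or 260 nm, linear over 1 min. Km from direct linear plots, mean of at least three independent experiments.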

[3] = substrate: COc1cccc2c1C(=O)c1c(O)c3c(c(O)c1C2=O)C[C@@](O)(C(=O)CO)C[C@@H]3OC1CC(NC(=O)OCC2=C(C(=O)O)N3C(=O)[C@@H](NC(=O)CCCC(=O)O)[C@H]3SC2)C(O)C(C)O1; assay: The kinetic constant(Km) value as spectrophotometrically by using Bacillus cereus beta-lactamase (BCbL) enzyme as catalyst; procedure, shortened: as §1

B1: Beta-lactamase TEM (Escherichia coli), P62593 (protein)
chain: MSIQHFRVALIPFFAAFCLPVFAHPETLVKVKDAEDQLGARVGYIELDLNSGKILESFRPEERFPMMSTFKVLLCGAVLSRVDAGQEQLGRRIHYSQNDLVEYSPVTEKHLTDGMTVRELCSAAITMSDNTAANLLLTTIGGPKELTAFLHNMGDHVTRLDRWEPELNEAIPNDERDTTMPAAMATTLRKLLTGELLTLASRQQLIDWMEADKVAGPLLRSALPAGWFIADKSGAGERGSRGIIAALGPDGKPSRIVVIYTTGSQATMDERNRQIAEIGASLIKHW
Km [1]: 73 µM

B2: Beta-lactamase (Enterobacter cloacae), P05364 (protein)
chain: MMRKSLCCALLLGISCSALATPVSEKQLAEVVANTITPLMKAQSVPGMAVAVIYQGKPHYYTFGKADIAANKPVTPQTLFELGSISKTFTGVLGGDAIARGEISLDDAVTRYWPQLTGKQWQGIRMLDLATYTAGGLPLQVPDEVTDNASLLRFYQNWQPQWKPGTTRLYANASIGLFGALAVKPSGMPYEQAMTTRVLKPLKLDHTWINVPKAEEAHYAWGYRDGKAVRVSPGMLDAQAYGVKTNVQDMANWVMANMAPENVADASLKQGIALAQSRYWRIGSMYQGLGWEMLNWPVEANTVVEGSDSKVALAPLPVAEVNPPAPPVKASWVHKTGSTGGFGSYVAFIPEKQIGIVMLANTSYPNPARVEAAYHILEALQ
Km [2]: 83 µM

B3: Metallo-beta-lactamase type 2 (Bacillus cereus), P14488 (protein)
chain: MKNTLLKLGVCVSLLGITPFVSTISSVQAERTVEHKVIKNETGTISISQLNKNVWVHTELGYFSGEAVPSNGLVLNTSKGLVLVDSSWDDKLTKELIEMVEKKFKKRVTDVIITHAHADRIGGMKTLKERGIKAHSTALTAELAKKNGYEEPLGDLQSVTNLKFGNMKVETFYPGKGHTEDNIVVWLPQYQILAGGCLVKSASSKDLGNVADAYVNEWSTSIENVLKRYGNINLVVPGHGEVGDRGLLLHTLDLLK
Km [3]: 56 µM
